Data on 13 molecules can be found in ChEMBL document CHEMBL4334464, “From Phenylthiazoles to Phenylpyrazoles: Broadening the Antibacterial Spectrum toward Carbapenem-Resistant Bacteria” (J Med Chem, 2019).

Converted amounts (≈) assume the structure as drawn. The source made the active and inactive calls. No cut-off for these calls is given here. Where only a bound is given, the exact number is not on record here.

Assay [1] concerns Klebsiella pneumoniae. Kind of assay: Antibacterial activity against carbapenem-resistant Klebsiella pneumoniae ATCC BAA-2146 clinical isolates after 18 to 20 hrs in aerobic condition by CLSI-based broth microdilution assay. Type of assay: functional.
For assay [2], the system named is Escherichia coli. Kind of assay: Antibacterial activity against carbapenem-resistant Escherichia coli BAA-2452 clinical isolates after 18 to 20 hrs in aerobic condition by CLSI-based broth microdilution assay. Type of assay: functional. A general note: Dilution methods test growth across graded concentrations, often in twofold steps.
Assay [3] has as its system Acinetobacter baumannii. Kind of assay: Antibacterial activity against carbapenem-resistant Acinetobacter baumannii ATCC BAA 1605 clinical isolates after 18 to 20 hrs in aerobic condition by CLSI-based broth microdilution assay. Type of assay: functional.
Assay [4] concerns Klebsiella pneumoniae. Kind of assay: Antibacterial activity against carbapenem-resistant Klebsiella pneumoniae ATCC BAA-1705 clinical isolates after 18 to 20 hrs in aerobic condition by CLSI-based broth microdilution assay. Type of assay: functional.
The test system of assay [5] is Pseudomonas aeruginosa. Kind of assay: Antibacterial activity against carbapenem-resistant Pseudomonas aeruginosa ATCC 1744 clinical isolates after 18 to 20 hrs in aerobic condition by CLSI-based broth microdilution assay. Type of assay: functional.
For assay [6], the system named is Escherichia coli. In words: Antibacterial activity against carbapenem-resistant Escherichia coli BAA-2469 clinical isolates after 18 to 20 hrs in aerobic condition by CLSI-based broth microdilution assay. Type of assay: functional.
The test system of assay [7] is Escherichia coli. Kind of assay: Antimicrobial activity against Escherichia coli JW55031 harboring deltatolC mutant after 18 to 20 hrs in aerobic condition by CLSI protocol based broth microdilution assay. Type of assay: functional.
Assay [8] relates to Staphylococcus aureus. In words: Antibacterial activity against methicillin-resistant Staphylococcus aureus NRS384-USA300 clinical isolates after 18 to 20 hrs in aerobic condition by CLSI protocol based broth microdilution assay. Type of assay: functional.
The subject of assay [9] is Salmonella enteritidis. In words: Antibacterial activity against Salmonella enteritidis ATCC 14028 infected in mouse J774 cells assessed as reduction in intracellular bacterial cells at 2 times MIC incubated for 24 hrs followed by re-plating on TSA plate and measured after 18 to 22 hrs relative to control. Type of assay: functional. Particulars: Salmonella enterica subsp. enterica serovar Enteritidis. The method in brief: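 J774 murine macrophages infected with Salmonella enteritidis ATCC 14028, then treated at 2×MIC for 24 h, in triplicate. Read-out is the percent reduction in intracellular colony forming units versus the untreated control.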

The subject of assay [10] is Escherichia coli. Kind of assay: Antibacterial activity against Escherichia coli BW25113 clinical isolates after 18 to 20 hrs in aerobic condition by CLSI-based broth microdilution assay. Type of assay: functional.
The subject of assay [11] is Klebsiella pneumoniae. Kind of assay: Antibacterial activity against Klebsiella pneumoniae BAA-1706 clinical isolates after 18 to 20 hrs in aerobic condition by CLSI-based broth microdilution assay. Type of assay: functional.
The subject of assay [12] is Pseudomonas aeruginosa. Kind of assay: Antibacterial activity against Pseudomonas aeruginosa ATCC 15442 clinical isolates after 18 to 20 hrs in aerobic condition by CLSI-based broth microdilution assay. Type of assay: functional.
Assay [13] has as its system Acinetobacter baumannii. Kind of assay: Antibacterial activity against Acinetobacter baumannii ATCC 19606 clinical isolates after 18 to 20 hrs in aerobic condition by CLSI-based broth microdilution assay. Type of assay: functional. Particulars: ATCC 19606 = CIP 70.34 = JCM 6841.
Assay [14] relates to Streptococcus pneumoniae. Kind of assay: Antibacterial activity against methicillin-resistant Streptococcus pneumoniae ATCC 700677 clinical isolates after 18 to 20 hrs by CLSI-based broth microdilution assay. Type of assay: functional.
Assay [15] deals with Staphylococcus aureus. In words: Bactericidal activity against methicillin-resistant Staphylococcus aureus NRS123-USA400 clinical isolates at 5 times MIC incubated over 24 hrs followed by replating on tryptic soy agar plate and further incubated for 18 to 20 hrs by time kill assay. Type of assay: functional, organism-based.
For assay [16], the system named is Enterococcus faecium. Kind of assay: Antibacterial activity against vancomycin-resistant Enterococcus faecium ATCC 700221 clinical isolates after 18 to 20 hrs in aerobic condition by CLSI-based broth microdilution assay. Type of assay: functional.
Assay [17] concerns Staphylococcus aureus. In words: Antibacterial activity against methicillin-resistant Staphylococcus aureus NRS123-USA400 infected in mouse J774 cells assessed as reduction in intracellular bacterial cells at 2 times MIC incubated for 24 hrs followed by re-plating on TSA plate and measured after 18 to 22 hrs relative to control. Type of assay: functional. The method in brief:
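J774 murine macrophages were infected with MRSA USA400 and then treated at 2×MIC for 24 h, in triplicate. The read-out was percent reduction in intracellular colony-forming units versus untreated infected cells.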

Assay [18] deals with Streptococcus pneumoniae. In words: Antibacterial activity against cephalosporin-resistant Streptococcus pneumoniae ATCC 51916 clinical isolates after 18 to 20 hrs by CLSI-based broth microdilution assay. Type of assay: functional.
Assay [19] deals with Clostridioides difficile. In words: Antibacterial activity against Clostridium difficile ATCC BAA 1870 incubated for 48 hrs in anaerobic condition by CLSI-based broth microdilution assay. Type of assay: functional. Particulars: ATCC BAA 1870, 48 h.
Assay [20] concerns Staphylococcus aureus. In words: Antibiofilm activity against methicillin-resistant Staphylococcus aureus NRS384-USA300 clinical isolates assessed as inhibition of biofilm formation at 0.5 times MIC incubated for 24 hrs by crystal violet staining based spectrophotometric method relative to control. Type of assay: functional.
Assay [21] relates to Staphylococcus aureus. In words: Antibacterial activity against vancomycin-resistant Staphylococcus aureus isolate 12 after 18 to 20 hrs in aerobic condition by CLSI-based broth microdilution assay. Type of assay: functional.
The subject of assay [22] is Enterococcus faecalis. Kind of assay: Antibacterial activity against vancomycin-resistant Enterococcus faecalis ATCC 51299 clinical isolates after 18 to 20 hrs in aerobic condition by CLSI-based broth microdilution assay. Type of assay: functional.
The subject of assay [23] is Staphylococcus aureus. Kind of assay: Antibacterial activity against vancomycin-resistant Staphylococcus aureus isolate 10 after 18 to 20 hrs in aerobic condition by CLSI-based broth microdilution assay. Type of assay: functional.
Assay [24] relates to Listeria monocytogenes. In words: Antibacterial activity against Listeria monocytogenes ATCC 19111 after 18 to 20 hrs in aerobic condition by CLSI-based broth microdilution assay. Type of assay: functional.

One may read the MIC as the lowest concentration found to suppress growth. Read a high MIC as a less susceptible organism. For the molecule `C[C@@H](O)[C@H]1C(=O)N2C(C(=O)O)=C(SCCNC=N)C[C@H]12` [IMIPENEM ANHYDROUS], the MIC was determined as 32 µg/mL (≈ 107 µM) in assay [1]; 32 µg/mL (≈ 107 µM) in assay [2]; 32 µg/mL (≈ 107 µM) in assay [3]; 32 µg/mL (≈ 107 µM) in assay [4]; 16 µg/mL (≈ 53.4 µM) in assay [5]; 32 µg/mL (≈ 107 µM) in assay [6].

On to `CCCCCCC#Cc1ccc(-n2ncc(/C(C)=N/NC(=N)N)c2C)cc1`, for which the MIC is 8 µg/mL (≈ 21.9 µM) in [7] and 2 µg/mL (≈ 5.49 µM) in assay [8].

`C/C(=N\NC1=NCCN1)c1cnn(-c2ccc(C#CC3CC3)cc2)c1C`: the results for the MIC in [7] and in assay [8] were 32 µg/mL (≈ 92.4 µM) and 16 µg/mL (≈ 46.2 µM), respectively.

Regarding `CCCC#Cc1ccc(-n2ncc(/C(C)=N/NC3=NCCN3)c2C)cc1`, the MIC was 16 µg/mL (≈ 45.9 µM) in [7] and 8 µg/mL (≈ 23 µM) in [8].

Take `NC[C@H]1O[C@H](O[C@H]2[C@H](O)[C@@H](O[C@H]3O[C@H](CO)[C@@H](O)[C@H](N)[C@H]3O)[C@H](N)C[C@@H]2N)[C@H](O)[C@@H](O)[C@@H]1O`: in [9], the result was inactive.

For the molecule `CCCCC#Cc1ccc(-n2ncc(/C(C)=N/NC(=N)N)c2C)cc1`, the MIC in assay [7] worked out at 4 µg/mL (≈ 11.9 µM); in assay [8], 2 µg/mL (≈ 5.94 µM).

As for `C/C(=N\NC1=NCCN1)c1cnn(-c2ccc(C#CC3CCCCC3)cc2)c1C`, the MIC in assay [7] and in assay [8] was 4 µg/mL (≈ 10.3 µM) in each case.

As to COLISTIN, the MIC in [1] worked out at 0.25 µg/mL; in assay [2], 0.06 µg/mL; in [3], 0.25 µg/mL; in assay [4], 0.125 µg/mL; in assay [5], 1 µg/mL; in [6] it was 0.06 µg/mL.

Consider `C/C(=N\NC1=NCCN1)c1cnn(-c2ccc(C#Cc3ccccc3)cc2)c1C`, for which the MIC in assay [7] and in [8] was 4 µg/mL (≈ 10.5 µM) each time.

On to `C/C(=N/NC(=N)N)c1sc(-c2ccc(C#Cc3ccccc3)cc2)nc1C`, for which the result in [10], in assay [11], in assay [7], in assay [12] and in [13] was inactive.

In the case of `CN[C@H](CC(C)C)C(=O)N[C@H]1C(=O)N[C@@H](CC(N)=O)C(=O)N[C@H]2C(=O)N[C@H]3C(=O)N[C@H](C(=O)N[C@H](C(=O)O)c4cc(O)cc(O)c4-c4cc3ccc4O)[C@H](O)c3ccc(c(Cl)c3)Oc3cc2cc(c3O[C@@H]2O[C@H](CO)[C@@H](O)[C@H](O)[C@H]2O[C@H]2C[C@](C)(N)[C@H](O)[C@H](C)O2)Oc2ccc(cc2Cl)[C@H]1O` [VANCOMYCIN], the MIC in assay [14] is 1 µg/mL (≈ 0.69 µM); in assay [16], > 64 µg/mL; in assay [18], 2 µg/mL (≈ 1.38 µM); in [19], 1 µg/mL (≈ 0.69 µM); in [21], 64 µg/mL (≈ 44.2 µM); in assay [22], 32 µg/mL (≈ 22.1 µM). For the same molecule, the results for the MIC in [23] and in assay [24] were > 64 µg/mL and 2 µg/mL (≈ 1.38 µM), respectively. Further, the outcome in assay [15] was Active. The result in [17] was inactive. Further, the “inhibition (INH)” value in [20] was determined as 18%.

Take `C/C(=N\NC1=NCCN1)c1cnn(-c2ccc(C#CC(C)(C)O)cc2)c1C`: the values for the MIC in [7] and in [8] were 16 µg/mL (≈ 43.9 µM) and 32 µg/mL (≈ 87.8 µM), respectively.

In the case of `C/C(=N\NC(=N)N)c1cnn(-c2ccc(C#CC3CC3)cc2)c1C`, the MIC in assay [7] and in assay [8] was 8 µg/mL (≈ 25 µM) throughout.
